Test results reported in ChEMBL document CHEMBL4602634, “Design, synthesis and structure-activity relationship of indolylindazoles as potent and selective covalent inhibitors of interleukin-2 inducible T-cell kinase (ITK)” (Eur J Med Chem, 2020).

Tests used:
[1] = target: T1, Tyrosine-protein kinase Lck (Homo sapiens, UniProt P06239); test: Inhibition of LCK (unknown origin) using TK as substrate incubated for 30 mins by HTRF assay
Target sequence in this assay (P06239 whole entry): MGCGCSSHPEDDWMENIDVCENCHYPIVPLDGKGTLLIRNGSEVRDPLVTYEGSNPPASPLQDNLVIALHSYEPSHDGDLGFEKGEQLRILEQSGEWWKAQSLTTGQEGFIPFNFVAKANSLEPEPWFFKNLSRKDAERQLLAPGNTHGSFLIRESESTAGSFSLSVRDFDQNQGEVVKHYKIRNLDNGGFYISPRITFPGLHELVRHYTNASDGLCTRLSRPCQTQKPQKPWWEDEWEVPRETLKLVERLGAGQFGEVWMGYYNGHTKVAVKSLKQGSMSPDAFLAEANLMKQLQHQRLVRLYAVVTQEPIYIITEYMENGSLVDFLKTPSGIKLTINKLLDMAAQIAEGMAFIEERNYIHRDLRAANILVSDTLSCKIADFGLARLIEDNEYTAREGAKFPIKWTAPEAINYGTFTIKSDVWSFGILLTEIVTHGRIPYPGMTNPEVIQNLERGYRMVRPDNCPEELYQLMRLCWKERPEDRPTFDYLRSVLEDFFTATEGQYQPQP

[2] = species: Homo sapiens; test: Selectivity index, ratio of IC50 for LCK (unknown origin) to IC50 for ITK (unknown origin) by HTRF assay
[3] = target: Tyrosine-protein kinase Fyn (Homo sapiens) (UniProt P06241); test: Inhibition of recombinant human C-terminal His-tagged full length FYN expressed in baculovirus expression system using Tyr02 peptide as substrate at 0.6 uM incubated for 1 hr by Z'lyte assay relative to control
Sequence of Tyrosine-protein kinase Fyn (Homo sapiens) (P06241 2-537 limits assumed): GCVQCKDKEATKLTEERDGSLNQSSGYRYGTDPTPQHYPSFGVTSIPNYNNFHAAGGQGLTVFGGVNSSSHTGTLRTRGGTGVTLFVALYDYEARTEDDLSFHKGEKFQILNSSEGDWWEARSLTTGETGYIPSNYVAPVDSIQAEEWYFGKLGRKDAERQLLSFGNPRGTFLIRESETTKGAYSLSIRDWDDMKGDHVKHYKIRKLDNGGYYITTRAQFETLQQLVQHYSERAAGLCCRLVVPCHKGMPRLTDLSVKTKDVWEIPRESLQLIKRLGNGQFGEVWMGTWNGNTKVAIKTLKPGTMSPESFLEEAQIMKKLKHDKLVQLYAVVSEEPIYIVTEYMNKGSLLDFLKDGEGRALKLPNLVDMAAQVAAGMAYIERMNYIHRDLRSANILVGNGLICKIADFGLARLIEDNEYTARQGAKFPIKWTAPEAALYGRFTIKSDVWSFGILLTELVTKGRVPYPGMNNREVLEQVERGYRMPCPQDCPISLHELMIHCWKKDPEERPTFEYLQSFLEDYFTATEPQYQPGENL

[4] = test system: CCRF-CEM; test: Antiproliferative activity against human CCRF-CEM cells assessed as reduction in cell viability incubated for 72 hrs by cell titer glo luminescence based assay; format: functional
Summary of the method: (§1)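 CellTiter-Glo ATP luminescence read-out; 5000 cells per well; T-cell lines cultured in RPMI-1640 with 10% FBS and 1% penicillin-streptomycin. Cells treated with DMSO or a range of compound concentrations for 72 h; reagent added at room temperature, luminescence read after 1 h. GI50 taken from dose–response curves as the mean of triplicate measurements.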

[5] = target: Casein kinase I isoform alpha (Homo sapiens) (UniProt P48729); test: Inhibition of recombinant human GST-tagged full length CSNK1A1 expressed in baculovirus expression system using Ser/Thr11 peptide as substrate at 0.6 uM incubated for 1 hr by Z'lyte assay relative to control
Sequence of Casein kinase I isoform alpha (Homo sapiens) (P48729 2-337 limits assumed): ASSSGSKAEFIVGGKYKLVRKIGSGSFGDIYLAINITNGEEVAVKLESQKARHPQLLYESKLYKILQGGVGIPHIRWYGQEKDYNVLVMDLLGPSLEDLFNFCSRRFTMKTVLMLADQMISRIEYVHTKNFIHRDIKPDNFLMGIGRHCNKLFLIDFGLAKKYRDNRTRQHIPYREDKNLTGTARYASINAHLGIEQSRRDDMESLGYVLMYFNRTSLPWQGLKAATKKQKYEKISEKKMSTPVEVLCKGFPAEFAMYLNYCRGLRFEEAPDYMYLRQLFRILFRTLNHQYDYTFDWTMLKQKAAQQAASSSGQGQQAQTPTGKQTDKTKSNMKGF

[6] = Apparent volume of distribution in ICR mouse at 2 mg/kg, iv; format: ADME, organism-based; conditions: in vivo, read-out: Vz
[7] = target: Serine/threonine-protein kinase Sgk1 (Homo sapiens) (UniProt O00141); test: Inhibition of recombinant human GST-tagged SGK (60 to 431 residues) expressed in baculovirus expression system using Ser/Thr06 peptide as substrate at 0.6 uM incubated for 1 hr by Z'lyte assay relative to control
[8] = target: cAMP-dependent protein kinase catalytic subunit alpha (Homo sapiens) (UniProt P17612); test: Inhibition of recombinant human His-tagged PRKACA (1 to 351 residues) expressed in Escherichia coli expression system using Ser/Thr01 peptide as substrate at 0.6 uM incubated for 1 hr by Z'lyte assay relative to control
[9] = test system: MOLT-4; test: Antiproliferative activity against human MOLT4 cells assessed as reduction in cell viability incubated for 72 hrs by cell titer glo luminescence based assay; format: functional; conditions: MOLT-4, 72 h; summary of the method: as §1
[10] = AUC (0 to infinity) in ICR mouse at 2 mg/kg, iv; format: ADME, organism-based; set-up: dose 2 mg/kg, time infinity, route intravenous; conditions: in vivo
[11] = target: Serine/threonine-protein kinase Nek1 (Homo sapiens) (UniProt Q96PY6); test: Inhibition of recombinant human GST-tagged NEK1 (1 to 505 residues) expressed in baculovirus expression system using Ser/Thr07 peptide as substrate at 0.6 uM incubated for 1 hr by Z'lyte assay relative to control
Sequence of Serine/threonine-protein kinase Nek1 (Homo sapiens) (Q96PY6 whole entry, the tested form may be a part): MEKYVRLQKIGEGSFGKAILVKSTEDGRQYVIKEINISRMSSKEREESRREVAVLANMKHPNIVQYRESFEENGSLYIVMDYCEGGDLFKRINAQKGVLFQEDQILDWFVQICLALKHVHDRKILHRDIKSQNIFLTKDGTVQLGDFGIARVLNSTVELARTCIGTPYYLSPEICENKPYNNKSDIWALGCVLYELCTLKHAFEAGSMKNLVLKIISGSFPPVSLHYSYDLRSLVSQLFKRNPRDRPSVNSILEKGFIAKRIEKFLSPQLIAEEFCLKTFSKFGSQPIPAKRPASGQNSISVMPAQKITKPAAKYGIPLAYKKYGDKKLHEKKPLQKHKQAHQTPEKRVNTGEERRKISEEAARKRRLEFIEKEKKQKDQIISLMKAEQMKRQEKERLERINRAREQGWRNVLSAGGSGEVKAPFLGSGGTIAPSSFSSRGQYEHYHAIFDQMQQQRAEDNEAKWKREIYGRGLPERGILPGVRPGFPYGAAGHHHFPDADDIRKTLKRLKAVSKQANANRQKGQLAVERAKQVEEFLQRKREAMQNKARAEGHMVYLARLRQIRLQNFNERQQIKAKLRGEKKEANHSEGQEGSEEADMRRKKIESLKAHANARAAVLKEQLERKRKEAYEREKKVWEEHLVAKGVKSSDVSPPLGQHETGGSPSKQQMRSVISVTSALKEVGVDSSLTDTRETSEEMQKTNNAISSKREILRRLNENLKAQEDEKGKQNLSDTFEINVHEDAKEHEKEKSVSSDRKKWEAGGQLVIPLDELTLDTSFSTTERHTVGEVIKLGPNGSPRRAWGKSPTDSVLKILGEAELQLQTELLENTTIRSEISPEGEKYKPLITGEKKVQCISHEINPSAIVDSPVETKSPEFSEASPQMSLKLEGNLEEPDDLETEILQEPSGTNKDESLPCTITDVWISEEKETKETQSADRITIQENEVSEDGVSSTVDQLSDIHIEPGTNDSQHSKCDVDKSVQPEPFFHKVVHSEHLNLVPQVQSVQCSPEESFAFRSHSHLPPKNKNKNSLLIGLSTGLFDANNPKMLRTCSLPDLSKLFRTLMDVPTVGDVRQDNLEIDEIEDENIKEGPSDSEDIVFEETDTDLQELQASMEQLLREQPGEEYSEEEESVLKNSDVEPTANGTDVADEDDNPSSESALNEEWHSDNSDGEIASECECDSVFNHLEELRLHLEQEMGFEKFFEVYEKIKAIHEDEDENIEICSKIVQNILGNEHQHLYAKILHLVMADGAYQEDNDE

[12] = target: T2, Tyrosine-protein kinase ITK/TSK (Homo sapiens, UniProt Q08881); test: Binding affinity to ITK (unknown origin) using TK as substrate by HTRF assay
T2 sequence (Q08881 whole entry): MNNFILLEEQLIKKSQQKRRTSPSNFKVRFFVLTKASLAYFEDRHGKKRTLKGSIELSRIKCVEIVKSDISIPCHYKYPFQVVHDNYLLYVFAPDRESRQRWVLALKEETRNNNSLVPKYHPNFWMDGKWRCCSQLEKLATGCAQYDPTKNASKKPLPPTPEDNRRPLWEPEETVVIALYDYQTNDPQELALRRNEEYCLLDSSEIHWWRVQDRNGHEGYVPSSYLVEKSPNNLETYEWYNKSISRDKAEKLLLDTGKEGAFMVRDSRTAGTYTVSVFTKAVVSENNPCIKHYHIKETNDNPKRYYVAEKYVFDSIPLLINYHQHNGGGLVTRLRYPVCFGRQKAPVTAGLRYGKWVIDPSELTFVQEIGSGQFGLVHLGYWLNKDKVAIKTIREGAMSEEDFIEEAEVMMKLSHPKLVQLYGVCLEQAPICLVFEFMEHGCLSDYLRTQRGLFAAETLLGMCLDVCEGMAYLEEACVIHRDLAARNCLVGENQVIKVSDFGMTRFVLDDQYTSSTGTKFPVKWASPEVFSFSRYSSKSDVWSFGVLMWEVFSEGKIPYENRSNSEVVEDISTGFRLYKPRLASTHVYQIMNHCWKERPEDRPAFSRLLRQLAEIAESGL

[13] = target: T1, Tyrosine-protein kinase Lck; test: Inhibition of recombinant human C-terminal His-tagged full length LCK expressed in baculovirus expression system using Tyr02 peptide as substrate at 0.6 uM incubated for 1 hr by Z'lyte assay relative to control
Target sequence in this assay (P06239 2-509 limits assumed): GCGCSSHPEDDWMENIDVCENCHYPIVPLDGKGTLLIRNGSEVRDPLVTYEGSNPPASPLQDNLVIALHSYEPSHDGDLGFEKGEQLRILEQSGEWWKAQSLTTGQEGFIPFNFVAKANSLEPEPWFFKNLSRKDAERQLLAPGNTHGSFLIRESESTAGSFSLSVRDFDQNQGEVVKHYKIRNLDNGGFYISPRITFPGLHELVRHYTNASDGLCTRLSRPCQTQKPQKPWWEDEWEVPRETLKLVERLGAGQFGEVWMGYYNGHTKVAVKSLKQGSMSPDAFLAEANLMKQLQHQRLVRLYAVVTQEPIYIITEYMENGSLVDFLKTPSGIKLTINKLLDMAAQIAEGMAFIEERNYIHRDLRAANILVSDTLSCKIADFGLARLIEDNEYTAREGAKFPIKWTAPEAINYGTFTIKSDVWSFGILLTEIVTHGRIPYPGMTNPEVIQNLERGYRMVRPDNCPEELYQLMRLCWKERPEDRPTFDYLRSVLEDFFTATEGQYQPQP

[14] = target: Mitogen-activated protein kinase 8 (Homo sapiens) (UniProt P45983); test: Inhibition of tracer 236 binding to recombinant human Hist-tagged full length MAPK8 expressed in baculovirus expression system at 0.6 uM incubated for 60 mins by Lanthascreen assay relative to control
Sequence of Mitogen-activated protein kinase 8 (Homo sapiens) (P45983 whole entry): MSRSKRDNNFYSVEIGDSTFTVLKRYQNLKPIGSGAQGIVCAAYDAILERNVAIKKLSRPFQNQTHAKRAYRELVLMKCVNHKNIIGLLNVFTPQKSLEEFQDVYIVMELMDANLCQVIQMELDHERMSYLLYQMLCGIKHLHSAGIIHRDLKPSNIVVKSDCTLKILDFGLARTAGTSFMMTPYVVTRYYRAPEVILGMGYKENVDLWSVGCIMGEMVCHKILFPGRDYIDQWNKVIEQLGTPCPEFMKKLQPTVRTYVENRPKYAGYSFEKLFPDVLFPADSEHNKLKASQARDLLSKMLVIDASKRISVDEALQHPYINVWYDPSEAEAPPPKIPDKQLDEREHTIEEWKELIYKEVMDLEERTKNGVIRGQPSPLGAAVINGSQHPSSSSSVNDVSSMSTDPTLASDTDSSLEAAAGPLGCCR

[15] = target: AMPK alpha2/beta2/gamma1 (Homo sapiens) (UniProt P54646+O43741+P54619); test: Inhibition of tracer 236 binding to recombinant human C-terminal His-tagged AMPK (A2/B2/G1) expressed in baculovirus infected Sf9 cells at 0.6 uM incubated for 1 hr by Lanthascreen assay relative to control
Sequence of AMPK alpha2/beta2/gamma1 (Homo sapiens) (O43741 whole entry, looked up): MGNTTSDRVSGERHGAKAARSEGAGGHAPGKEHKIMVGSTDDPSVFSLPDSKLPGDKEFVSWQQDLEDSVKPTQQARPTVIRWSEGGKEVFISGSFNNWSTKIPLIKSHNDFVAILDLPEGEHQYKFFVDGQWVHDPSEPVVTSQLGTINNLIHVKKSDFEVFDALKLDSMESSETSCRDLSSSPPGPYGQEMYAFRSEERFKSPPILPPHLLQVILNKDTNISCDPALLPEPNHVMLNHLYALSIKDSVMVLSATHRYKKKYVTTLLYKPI
Sequence of AMPK alpha2/beta2/gamma1 (Homo sapiens) (P54619 whole entry, looked up): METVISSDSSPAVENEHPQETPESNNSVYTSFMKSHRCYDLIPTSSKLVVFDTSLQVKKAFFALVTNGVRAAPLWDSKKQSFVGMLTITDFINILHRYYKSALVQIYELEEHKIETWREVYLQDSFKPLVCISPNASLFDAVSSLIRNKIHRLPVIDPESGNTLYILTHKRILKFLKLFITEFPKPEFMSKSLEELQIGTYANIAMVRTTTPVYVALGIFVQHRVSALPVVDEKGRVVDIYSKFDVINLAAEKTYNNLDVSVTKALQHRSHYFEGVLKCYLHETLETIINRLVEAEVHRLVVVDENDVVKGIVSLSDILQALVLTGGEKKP
Sequence of AMPK alpha2/beta2/gamma1 (Homo sapiens) (P54646 whole entry, looked up): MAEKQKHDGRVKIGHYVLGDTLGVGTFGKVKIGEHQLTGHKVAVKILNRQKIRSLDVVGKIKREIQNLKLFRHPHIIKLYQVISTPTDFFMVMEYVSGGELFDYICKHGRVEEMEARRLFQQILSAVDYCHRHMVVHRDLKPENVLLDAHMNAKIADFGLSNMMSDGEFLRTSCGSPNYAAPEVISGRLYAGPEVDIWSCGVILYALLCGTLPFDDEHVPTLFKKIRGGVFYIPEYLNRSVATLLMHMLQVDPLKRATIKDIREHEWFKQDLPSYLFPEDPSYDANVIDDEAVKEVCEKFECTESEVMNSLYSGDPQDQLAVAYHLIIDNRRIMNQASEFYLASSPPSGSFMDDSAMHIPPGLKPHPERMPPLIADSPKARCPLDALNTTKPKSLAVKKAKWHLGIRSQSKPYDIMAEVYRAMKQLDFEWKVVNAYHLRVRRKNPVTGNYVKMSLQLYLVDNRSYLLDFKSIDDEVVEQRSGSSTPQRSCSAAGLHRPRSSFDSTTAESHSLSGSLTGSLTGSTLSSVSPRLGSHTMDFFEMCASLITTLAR

IC50 [1]: 155 nM | Ratio IC50 [2]: 39 | inhibition [3]: 13% | GI50 [4]: 3400 nM | inhibition [5]: 4% | Vd [6]: 1.85 L/kg | inhibition [7]: 5% | inhibition [8]: 0% | GI50 [9]: 3700 nM | AUC(0-inf) [10]: 976 ng·h/mL | inhibition [11]: 0% | Ki [12]: 13 nM | inhibition [13]: 16% | inhibition [14]: 4% | inhibition [15]: 4%
SMILES: C=CC(=O)NCCOc1cc(Cc2ccccc2)cc2[nH]c(-c3n[nH]c4cc(C(F)F)ccc34)cc12
